In ChEMBL document CHEMBL5096213 (Bioorg Med Chem, 2022) one finds MIC50 and Ratio data, which are given here for 76 molecules.

The structures appear in SMILES notation. Converted amounts (≈) assume the structure as drawn. Some results are limits rather than exact numbers.

The first experiment deals with Mycobacterium tuberculosis variant bovis. Briefly: Antimycobacterial activity against Mycobacterium bovis BCG Pasteur ATCC35734 assessed as inhibition of bacterial growth incubated for 5 days by broth microdilution method. The experiment is classed as functional. The settings on record: BCG Pasteur ATCC35734, 120 h, time 5 day. An outline of the steps:
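M. bovis BCG Pasteur grown to mid-log (OD600 0.4–0.6), seeded at OD600 0.05 into 2-fold serial compound dilutions in complete Middlebrook 7H9, neutral pH. Incubation 5 days, 37 °C, shaking 90 rpm, humidified. […] At least two experiments, means reported.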
As to `O=C(O)c1ncccn1`, the MIC50 is above 4000 µM. Regarding `O=C(O)c1ccncc1` [ISONICOTINIC ACID], the MIC50 stood at 2700 µM (≈ 332 µg/mL). Consider `Cc1cncc(C(=O)O)n1`, for which the MIC50 is 2400 µM (≈ 332 µg/mL). Regarding `O=C(O)c1cncc(Cl)n1`, the MIC50 was found to be 1000 µM (≈ 159 µg/mL). For `CCN(CC)c1nccnc1C(=O)O`, the MIC50 was 3600 µM (≈ 703 µg/mL).

For the molecule `CC(=O)Nc1cnc(C(=O)O)c(N)n1`, the MIC50 is above 4000 µM. In the case of `O=C(O)c1nccnc1NC1CCC1`, the MIC50 amounted to 400 µM (≈ 77.3 µg/mL).

In the case of `CCCCN(C)c1nccnc1C(=O)O`, the MIC50 stood at 2300 µM (≈ 481 µg/mL).

For `O=C(O)c1nccnc1NCc1ccccc1`, the MIC50 amounted to 200 µM (≈ 45.8 µg/mL).

For `O=C(O)c1nccnc1N1CCOCC1`, the MIC50 is above 5000 µM. Same read-out and setting: the figure for `NS(=O)(=O)c1cnccn1` is above 4000 µM; for `Cc1cnc(C(=O)O)cn1` it is 3200 µM (≈ 442 µg/mL); for `CN(Cc1ccccc1)c1nccnc1C(=O)O` it is 700 µM (≈ 170 µg/mL). As to `Nc1cnc(C(=O)O)cn1`, the MIC50 is 800 µM (≈ 111 µg/mL).

With `CC(C)Nc1cnc(C(=O)O)c(N)n1`, the MIC50 was 1200 µM (≈ 235 µg/mL). Consider `O=C(O)c1nccnc1NC1CCCC1`, for which the MIC50 is 400 µM (≈ 82.9 µg/mL). Take `O=C(O)c1ccncn1`: the MIC50 worked out at 2000 µM (≈ 248 µg/mL). As to `O=C(O)c1cccnc1` [NIACIN], the MIC50 was found to be 900 µM (≈ 111 µg/mL).

Take `O=C(O)c1nccnc1N1CCC2(CC1)CC2`: the MIC50 is above 2500 µM. Take `CCCC(=O)Nc1cnc(C(=O)O)c(N)n1`: the MIC50 is above 4000 µM. Consider `O=C(O)c1nccnc1O`, for which the MIC50 was above 4000 µM. The same measure, in the same setting: the figure for `COc1nccnc1C(=O)O` is 2700 µM (≈ 416 µg/mL); for `O=C(O)c1nccnc1Cl` it is 1800 µM (≈ 285 µg/mL); for `O=C(O)c1cncnc1` it is above 5000 µM. With `CC(C)Nc1nccnc1C(=O)O`, the MIC50 came to 20 µM (≈ 3.62 µg/mL). Take `CC(C)CNc1nccnc1C(=O)[O-].[Na+]`: the MIC50 was determined as 200 µM. On to `CCCCN(C)c1cnc(C(=O)O)c(N)n1`, for which the MIC50 was determined as 200 µM (≈ 44.9 µg/mL). `O=C(O)c1cnc(Br)cn1`: the MIC50 amounted to 2500 µM (≈ 507 µg/mL). As for `O=C(O)c1cnccn1` [PYRAZINOIC ACID], the MIC50 stood at 1000 µM (≈ 124 µg/mL).

Regarding `Nc1cncc(C(=O)O)n1`, the MIC50 came to 2600 µM (≈ 362 µg/mL). As for `O=C(O)c1ccccc1` [BENZOIC ACID], the MIC50 came out at 2200 µM (≈ 269 µg/mL).

With `COc1cncc(C(=O)O)n1`, the MIC50 stood at 2000 µM (≈ 308 µg/mL). The same measure, in the same setting: as for `O=C(O)c1nccnc1Br`, the figure is above 4000 µM; as for `O=C(O)c1cncc(NC2CCC2)n1`, above 2500 µM; as for `O=C(O)c1cnc(O)cn1`, above 3000 µM. Turning to `CC(=O)NS(=O)(=O)c1cnccn1`, the MIC50 was above 4000 µM. On the same count and under the same terms, as for `CCC(=O)Nc1cnc(C(=O)O)cn1`, the figure is 3500 µM (≈ 683 µg/mL); as for `CCCNc1cnc(C(=O)O)cn1`, 1400 µM (≈ 254 µg/mL). For `Cc1ccccc1-c1nccnc1C(=O)O`, the MIC50 is above 5000 µM.

In the case of `O=C(O)c1cncc(Br)n1`, the MIC50 is 3000 µM (≈ 609 µg/mL). With `O=C(O)c1ccnnc1`, the MIC50 was above 4000 µM. `NC(=S)c1cnccn1`: the MIC50 was determined as 2700 µM (≈ 376 µg/mL). With `O=C(O)c1cccnn1`, the MIC50 was above 5000 µM. Same read-out and setting: as for `O=C(O)c1nccnc1N1CCSCC1`, the figure is above 5000 µM. On to `CC(C)CN(C)c1nccnc1C(=O)O`, for which the MIC50 worked out at 3500 µM (≈ 732 µg/mL).

On to `Cc1cccc(-c2nccnc2C(=O)O)c1`, for which the MIC50 turned out to be 800 µM (≈ 171 µg/mL). For `CCNc1cncc(C(=O)[O-])n1.[Na+]`, the MIC50 is above 2500 µM. Same read-out and setting: as for `O=C(O)c1nccnc1N1CCCCC1`, the figure is above 2500 µM; as for `CC(C)CN(C)c1cnc(C(=O)O)c(N)n1`, 700 µM (≈ 157 µg/mL).

For the molecule `O=C(O)c1cncc(O)n1`, the MIC50 was above 2400 µM. On the same count and under the same terms, as for `Nc1nccnc1C(=O)O`, the figure is 800 µM (≈ 111 µg/mL). As for `CCC(=O)Nc1nccnc1C(=O)O`, the MIC50 is 1500 µM (≈ 293 µg/mL).

For the molecule `CC(=O)c1cnccn1`, the MIC50 is above 5000 µM. Consider `CCC(=O)Nc1cncc(C(=O)O)n1`, for which the MIC50 worked out at 200 µM (≈ 39 µg/mL). On the same count and under the same terms, the figure for `O=C(O)c1ccccn1` [2-PICOLINIC ACID] is 700 µM (≈ 86.2 µg/mL); for `CC(C)(C)Nc1nccnc1C(=O)O` it is 400 µM (≈ 78.1 µg/mL); for `CCNc1cnc(C(=O)[O-])cn1.[Na+]` it is 1800 µM. Regarding `CC(C)CNc1cnc(C(=O)[O-])cn1.[Na+]`, the MIC50 was found to be 400 µM. Take `CC(C)CNc1cncc(C(=O)[O-])n1.[Na+]`: the MIC50 was above 2500 µM.

As for `CNc1nccnc1C(=O)O`, the MIC50 was found to be 700 µM (≈ 107 µg/mL). The same measure, in the same setting: the figure for `c1cnc(-c2nnn[nH]2)cn1` is above 4000 µM; for `O=C(O)c1cncc(-c2ccccc2)n1` it is 1700 µM (≈ 340 µg/mL); for `O=C(O)c1nccnc1N1CCCC1` it is 4700 µM (≈ 908 µg/mL).

For the molecule `Cc1nccnc1C(=O)O`, the MIC50 is 3500 µM (≈ 483 µg/mL). As for `O=C(O)c1nccnc1-c1ccccc1`, the MIC50 was 1500 µM (≈ 300 µg/mL). Regarding `Cc1ccc(-c2nccnc2C(=O)O)cc1`, the MIC50 is 1000 µM (≈ 214 µg/mL).

As to `O=C(O)c1cnc2ccccc2n1`, the MIC50 amounted to 700 µM (≈ 122 µg/mL). For `COc1cnc(C(=O)O)cn1`, the MIC50 is 3500 µM (≈ 539 µg/mL). As for `CCCCNc1nccnc1C(=O)O`, the MIC50 was 600 µM (≈ 117 µg/mL). For `CCNc1nccnc1C(=O)[O-].[Na+]`, the MIC50 was 400 µM.

On to `CC(C)C(=O)Nc1cnc(C(=O)O)c(N)n1`, for which the MIC50 is above 4000 µM. Take `CCCNc1nccnc1C(=O)O`: the MIC50 is 200 µM (≈ 36.2 µg/mL). On the same count and under the same terms, as for `O=C(O)c1cnc(Cl)cn1`, the figure is 1700 µM (≈ 270 µg/mL); as for `O=C(O)c1cnc(-c2ccccc2)cn1`, above 4000 µM. Turning to `O=C(O)c1nccnc1Nc1ccccc1`, the MIC50 was found to be 400 µM (≈ 86.1 µg/mL). As for `O=C(O)c1cnc(NC2CCC2)cn1`, the MIC50 is above 2500 µM.

Another experiment shares this test system. Briefly: Potency index, ratio of pyrazinoic-acid MIC50 to test compound MIC50 for antimycobacterial activity against Mycobacterium bovis BCG Pasteur ATCC35734 assessed as inhibition of bacterial growth incubated for 5 days by broth microdilution method. It counts as functional. The conditions noted are these: time 5 day.
Consider `CC(C)CNc1nccnc1C(=O)[O-].[Na+]`, for which the Ratio is listed as 2.5. Turning to `CCNc1cncc(C(=O)[O-])n1.[Na+]`, the Ratio was determined as 2.5. In the case of `CCC(=O)Nc1cncc(C(=O)O)n1`, the Ratio stood at 5. `CCNc1cnc(C(=O)[O-])cn1.[Na+]`: the Ratio amounted to 2.5. For `CC(C)CNc1cnc(C(=O)[O-])cn1.[Na+]`, the Ratio is 2.5. On to `CC(C)CNc1cncc(C(=O)[O-])n1.[Na+]`, for which the Ratio came to 2.5.

Turning to `CCNc1nccnc1C(=O)[O-].[Na+]`, the Ratio is 2.5.
